{"source": "ChEMBL document CHEMBL4017532", "about": "“Multifunctional Hybrid Compounds Derived from 2-(2,5-Dioxopyrrolidin-1-yl)-3-methoxypropanamides with Anticonvulsant and Antinociceptive Properties” (J Med Chem, 2017)", "key": {"[1]": {"assay": "Retention time of the compound by LC-MS method"}, "Rattus norvegicus [2]": {"species_on_record": "Rattus norvegicus", "assay": "Displacement of [3H]CGP 39653 from NMDA receptor in rat cerebral cortex at 100 uM after 60 mins by liquid scintillation counting", "outline": "(§1)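 Radioligand binding was run as a contract service. Percent inhibition of specific labelled-ligand binding was measured at 100 μM test compound, or 200 μM for hERG.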"}, "Mus musculus [3]": {"system": "Mus musculus", "assay": "Antinociceptive activity in Albino Swiss CD-1 mouse assessed as inhibition of capsaicin-induced nociception by measuring time spent licking injected paw administered ip 30 mins mins prior to capsaicin challenge measured for 5 mins", "assay_type": "functional, organism-based", "outline": "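Mice (male CD-1, 18–25 g) were pretreated ip 30 min before intraplantar capsaicin. Doses were 25, 50 or 100 mg/kg, or 100, 150 or 200 mg/kg for the reference. Vehicle was 1% Tween 80 at 10 mL/kg. Duration of nociceptive response was scored over 5 min after injection. Data are mean ± SEM of 8–10 mice, by one-way ANOVA with Dunnett's test against vehicle.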"}, "Mus musculus [4]": {"system": "Mus musculus", "assay": "Anticonvulsant activity in Albino Swiss CD-1 mouse assessed as protection against 6 Hz current-induced seizure at 100 mg/kg, ip pretreated up to 2 hrs followed by 6 Hz current induction for 3 secs relative to control", "assay_type": "functional"}, "Mus musculus [5]": {"system": "Mus musculus", "assay": "Anticonvulsant activity in Albino Swiss CD-1 mouse assessed as protection against maximal electroshock-induced seizures by measuring time to peak effect at 100 mg/kg, ip pretreated up to 2 hrs followed by 50 Hz current induction for […]", "assay_type": "functional"}, "Mus musculus [6]": {"system": "Mus musculus", "assay": "Anticonvulsant activity in Albino Swiss CD-1 mouse assessed as protection against maximal electroshock-induced seizures at 100 mg/kg, ip pretreated up to 2 hrs followed by 50 Hz current induction for […] relative to control", "assay_type": "functional"}, "Mus musculus [7]": {"system": "Mus musculus", "assay": "Anticonvulsant activity in Albino Swiss CD-1 mouse assessed as inhibition of pentylenetetrazole-induced seizures by measuring time to peak effect at 100 mg/kg, ip administered up to 2 hrs prior to PTZ induction measured for 30 mins", "assay_type": "functional"}, "Mus musculus [8]": {"system": "Mus musculus", "assay": "Anticonvulsant activity in Albino Swiss CD-1 mouse assessed as inhibition of pentylenetetrazole-induced seizures at 100 mg/kg, ip administered up to 0.5 hrs prior to PTZ induction measured after 30 mins relative to control", "assay_type": "functional", "parameters": "scale not given: the % may be the effect or the level left"}, "Mus musculus [9]": {"system": "Mus musculus", "assay": "Protection index, ratio of TD50 for neurotoxicity in ip dosed Albino Swiss CD-1 mouse to ED50 for ip dosed maximal electroshock induced seizure Albino Swiss CD-1 mouse", "outline": "(§2)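 Acute neurological toxicity after ip dosing (1% Tween 80 suspension) was assessed in the mouse chimney test. TD50 with 95% confidence limits was derived by probit analysis. Protective index is TD50 from the chimney test divided by ED50 from the MES, scPTZ or 6 Hz test.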"}, "[10]": {"assay": "Neurotoxicity in ip dosed Albino Swiss CD-1 mouse assessed as induction of motor impairment measured up to 60 secs by chimney test", "assay_type": "toxicity, organism-based", "settings": "in vivo", "outline": "as §2"}, "Mus musculus [11]": {"system": "Mus musculus", "assay": "Protection index, ratio of TD50 for neurotoxicity in ip dosed Albino Swiss CD-1 mouse to ED50 for ip dosed Albino Swiss CD-1 mouse model of 6 Hz-induced siezures", "outline": "as §2"}, "Mus musculus [12]": {"system": "Mus musculus", "assay": "Protection index, ratio of TD50 for neurotoxicity in ip dosed Albino Swiss CD-1 mouse to ED50 for ip dosed pentylenetetrazole induced seizure Albino Swiss CD-1 mouse model", "outline": "as §2"}, "Mus musculus [13]": {"system": "Mus musculus", "assay": "Antinociceptive activity in Albino Swiss CD-1 mouse assessed as inhibition of formalin-induced inflammatory pain response administered ip 30 mins before formalin injection measured after 15 to 30 mins", "assay_type": "functional", "settings": "Swiss CD-1, ip", "outline": "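Male CD-1 mice were given test agents ip 30 min before subcutaneous intraplantar formalin. Doses were 12.5, 25 or 50 mg/kg, or 100, 150 or 200 mg/kg for the reference. Vehicle was 1% Tween 80 at 10 mL/kg. Paw licking time was recorded in phase I (0–5 min) and phase II (15–30 min). Data are mean ± SEM of 8–10 mice, by Dunnett's test. ED50 was obtained by log-probit analysis with 95% confidence limits.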"}, "Mus musculus [14]": {"system": "Mus musculus", "assay": "Antiallodynic activity in oxaliplatin-induced Albino Swiss CD-1 mouse model of peripheral neuropathy assessed as elevation in pain sensitivity threshold at 25 mg/kg, ip administered 30 mins prior to oxaliplatin challenge relative to control", "assay_type": "functional", "outline": "(§3)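 Male CD-1 mice, 18–25 g, that had developed oxaliplatin-induced tactile allodynia were dosed ip 30 min before testing. Doses were 25, 50 or 100 mg/kg, or 50, 100 or 150 mg/kg for the reference. Vehicle was 1% aqueous Tween 80. Paw-withdrawal force was measured by von Frey filaments. Data are mean ± SEM, analysed by repeated-measures ANOVA with Dunnett's test against oxaliplatin plus vehicle mice.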"}, "Mus musculus [15]": {"system": "Mus musculus", "assay": "Antiallodynic activity in oxaliplatin-induced Albino Swiss CD-1 mouse model of peripheral neuropathy assessed as elevation in pain sensitivity threshold at 50 mg/kg, ip administered 30 mins prior to oxaliplatin challenge relative to control", "assay_type": "functional", "outline": "as §3"}, "Mus musculus [16]": {"system": "Mus musculus", "assay": "Antiallodynic activity in oxaliplatin-induced Albino Swiss CD-1 mouse model of peripheral neuropathy assessed as elevation in pain sensitivity threshold at 100 mg/kg, ip administered 30 mins prior to oxaliplatin challenge relative to control", "assay_type": "functional", "outline": "as §3"}, "Mus musculus [17]": {"system": "Mus musculus", "assay": "Antiallodynic activity in oxaliplatin-induced Albino Swiss CD-1 mouse model of peripheral neuropathy assessed as elevation in pain sensitivity threshold administered ip 30 mins prior to oxaliplatin challenge", "assay_type": "functional, organism-based", "outline": "as §3"}, "Mus musculus [18]": {"system": "Mus musculus", "assay": "Antiallodynic activity in oxaliplatin-induced Albino Swiss CD-1 mouse model of peripheral neuropathy assessed as elevation in pain sensitivity threshold at […], ip administered 30 mins prior to oxaliplatin challenge relative to control", "assay_type": "functional"}, "Mus musculus [19]": {"system": "Mus musculus", "assay": "Toxicity in Albino Swiss CD-1 mouse assessed as motor coordination impairment at 50 to 150 mg/kg, ip by rotarod test", "assay_type": "organism-based", "settings": "in vivo"}, "Rattus norvegicus [20]": {"species_on_record": "Rattus norvegicus", "assay": "Displacement of [3H]-batrachotoxinin from sodium channel site 2 in rat cerebral cortex at 100 uM after 60 mins by liquid scintillation spectroscopic method", "outline": "(§4)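 Run commercially by an outside contract lab, with the compound tested at 100 μM. The read-out was percent inhibition of binding of the radiolabelled ligand, reported as compound binding.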"}, "Rattus norvegicus [21]": {"species_on_record": "Rattus norvegicus", "assay": "Displacement of [3H]diltiazem from L-type calcium channel diltiazem binding site in rat cerebral cortical membranes at 100 uM after 60 mins", "assay_type": "cell membranes", "outline": "as §1"}, "Rattus norvegicus [22]": {"species_on_record": "Rattus norvegicus", "assay": "Displacement of omega[125I]conotoxin from N-type calcium channel in rat cerebral cortex at 100 uM by scintillation spectrophotometry", "outline": "as §4"}, "Rattus norvegicus [23]": {"species_on_record": "Rattus norvegicus", "assay": "Displacement of [3H]GABA from GABA transporter in rat cerebral cortex at 100 uM by liquid scintillation spectrometry", "outline": "as §1"}, "[24]": {"target": "GABA-A receptor; alpha-1/beta-2/gamma-2 (Homo sapiens) (UniProt P14867+P47870+P18507)", "assay": "Displacement of [3H]muscimol from human GABAalpha1beta2gamma2 receptor expressed in CHO cells at 100 uM after 30 mins by liquid scintillation counting", "assay_type": "cell-based", "outline": "as §1"}, "Mus musculus [25]": {"system": "Mus musculus", "assay": "Toxicity in Albino Swiss CD-1 mouse assessed as effect on spontaneous locomotar activity at 25 to 150 mg/kg, ip treated 30 mins prior to test", "assay_type": "organism-based", "settings": "in vivo, 0.5 h", "outline": "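Male CD-1 mice were dosed ip at 25, 50, 100 or 150 mg/kg 30 min before testing and then placed singly in activity cages. Light-beam crossings were counted over 30 min in 10 min intervals.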"}}, "note": "Activity calls are given as the source filed them.", "data": [{"smiles": "COCC(C(=O)N1CCN(c2ccc(C(F)(F)F)cc2)CC1)N1C(=O)CCC1=O", "note": "(stereo not given)", "values": [{"measurement": "Retention time", "setting": "[1]", "result": 6.11, "unit": "min"}, {"measurement": "inhibition", "setting": "Rattus norvegicus [2]", "result": "inactive"}, {"measurement": "inhibition", "setting": "Mus musculus [3]", "result": "Dose-dependent effect"}, {"measurement": "Activity", "setting": "Mus musculus [4]", "result": "<=75%"}, {"measurement": "Time", "setting": "Mus musculus [5]", "result": "0.25 to 1", "unit": "h"}, {"measurement": "Activity", "setting": "Mus musculus [6]", "result": "75 - 100%"}, {"measurement": "Time", "setting": "Mus musculus [7]", "result": 0.5, "unit": "h"}, {"measurement": "Activity", "setting": "Mus musculus [8]", "result": 75, "unit": "%"}, {"measurement": "Ratio TD50/ED50", "setting": "Mus musculus [9]", "result": "1.9 - 2.5"}, {"measurement": "TD50 at 1 min", "setting": "[10]", "result": "156 to 199", "unit": "mg/kg"}, {"measurement": "Ratio TD50/ED50", "setting": "Mus musculus [11]", "result": "5.8 - 8.9"}, {"measurement": "Ratio TD50/ED50", "setting": "Mus musculus [12]", "result": 1.6}, {"measurement": "ED50", "setting": "Mus musculus [13]", "result": 5.1, "unit": "mg/kg"}, {"measurement": "Activity", "setting": "Mus musculus [14]", "result": 112.6, "unit": "%"}, {"measurement": "Activity", "setting": "Mus musculus [15]", "result": 121, "unit": "%"}, {"measurement": "Activity", "setting": "Mus musculus [16]", "result": 149.2, "unit": "%"}, {"measurement": "Activity", "setting": "Mus musculus [17]", "result": "Dose-dependent effect"}, {"measurement": "Activity", "setting": "Mus musculus [18]", "result": 122, "unit": "%"}, {"measurement": "Activity", "setting": "Mus musculus [19]", "result": "Non-Toxic"}, {"measurement": "inhibition", "setting": "Rattus norvegicus [20]", "result": "inactive"}, {"measurement": "inhibition", "setting": "Rattus norvegicus [21]", "result": "inactive"}, {"measurement": "inhibition", "setting": "Rattus norvegicus [22]", "result": "inactive"}, {"measurement": "inhibition", "setting": "Rattus norvegicus [23]", "result": "inactive"}, {"measurement": "inhibition", "setting": "[24]", "result": "inactive"}, {"measurement": "Activity", "setting": "Mus musculus [25]", "result": "Non-Toxic"}]}]}
